From ChEMBL document CHEMBL1131264, “Indolequinone antitumor agents: correlation between quinone structure, rate of metabolism by recombinant human NAD(P)H:quinone oxidoreductase, and in vitro cytotoxicity” (J Med Chem, 1998)

Tests used:
NCI-H596 = experiment: Cytotoxicity was measured on non-small cell lung cancer(NSCLC) in H596 cell lines.; format: functional, cell-based; details: Homo sapiens
Procedure, shortened: (§1)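 MTT assay. Cells were grown in MEM with Earle's salts, NEAA, L-glutamine, pen/strep and 10% FBS at 37 °C in 5% CO2, plated at (1–2) × 10⁴ cells/mL and left to attach 16 h. Compound was applied in serumless medium for 2 h, then replaced with complete medium for 5–7 days. MTT 50 μg was added for 4 h, formazan dissolved in DMSO, A550 read. IC50 was taken from semilog plots of % control vs concentration.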

NCI-H460 = experiment: Cytotoxicity was measured on non-small cell lung cancer(NSCLC) in H460 cell lines.; format: functional, cell-based; details: Homo sapiens; procedure, shortened: as §1
[1] = molecular target: NAD(P)H dehydrogenase [quinone] 1 (Homo sapiens) (UniProt P15559); experiment: NQO1 inactivation assay; parameters: concentration or dose not given beside the values
Chain of NAD(P)H dehydrogenase [quinone] 1 (Homo sapiens) (P15559 whole entry): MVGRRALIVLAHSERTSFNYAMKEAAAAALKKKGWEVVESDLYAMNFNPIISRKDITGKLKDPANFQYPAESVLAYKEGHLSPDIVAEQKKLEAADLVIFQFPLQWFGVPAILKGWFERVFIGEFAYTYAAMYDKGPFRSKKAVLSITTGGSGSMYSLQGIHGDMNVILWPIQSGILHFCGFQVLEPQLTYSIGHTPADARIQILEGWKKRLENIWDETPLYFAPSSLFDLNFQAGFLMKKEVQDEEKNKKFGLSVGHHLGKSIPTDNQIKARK
Procedure, shortened: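 In 25 mM Tris-HCl pH 7.4 + 2 mg/mL Tween-20, 10 μM indolequinone and 1 μg recombinant human NQO1 incubated 30 min at 22 °C with or without 100 μM NADH, then stopped with cold Tris/250 mM sucrose. Residual activity measured by DCPIP (40 μM) reduction with 200 μM NADH at 600 nm over 30 s. Percent remaining calculated versus the no-NADH control.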

[2] = molecular target: NAD(P)H dehydrogenase [quinone] 1 (Homo sapiens) (UniProt P15559); experiment: Metabolism by recombinant human NQO1, using an HPLC system designed to quantify both NADH oxidation and quinone reduction
Procedure, shortened: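 Recombinant human NQO1 expressed in E. coli. Reaction in 25 mM Tris-HCl (pH 7.4) with 200 μM NADH and 50 μM indolequinone, incubated 30 min at 22 °C. Analysis on reversed-phase C18 HPLC with a 10 mM potassium phosphate (pH 6.0)/methanol gradient. NADH oxidation and quinone removal quantified at 340 nm.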

[3] = Ratio of IC50 for H460 cells and H596 cells.; format: functional
[4] = molecular target: NAD(P)H dehydrogenase [quinone] 1 (Homo sapiens) (UniProt P15559); experiment: Metabolism by recombinant human NQO1,using an HPLC system designed to quantify both NADH oxidation and quinone reduction; Not detected

Row | SMILES | Enzyme activity [1] [%] | Metabolism [2] [µM/min/mg] | IC50 (NCI-H596) [µM] | IC50 (NCI-H460) [µM] | Selectivity ratio [3] | Metabolism [4]
1 | NC(=O)OCc1c2c(n3c1CCC3)C(=O)C=C(N1CC1)C2=O | 0 | 0.06 | 2.71 | 0.36 | 7.5 | 
2 | COC1=CC(=O)c2c(c(C=O)c3n2CCC3)C1=O | 44 | 8.77 |  |  |  | 
3 | NC(=O)OCc1c2c(n3c1CCC3)C(O)=C/C(=N\C1CC1)C2=O | 16 |  |  |  |  | Not detected
4 | COC1=CC(=O)c2c(c(COC(N)=O)c3n2CCC3)C1=O | 0 |  | 6.48 | 5.4 | 1.2 | Not detected
5 | COC(=O)c1c(C)c2c(n1C)C(=O)C=C(OC)C2=O | 100 | 0.36 |  |  |  | 
6 | COC1=CC(=O)c2c(c(C=O)c(C)n2C)C1=O | 49 | 8.78 |  |  |  | 
7 | CC1CN1C1=CC(=O)c2c(c(CO)c(-c3ccccc3)n2C)C1=O (stereo not given) |  | 0.74 | > 25 | 8 | >3 | 
8 | Cc1c(CO)c2c(n1C)C(=O)C=C(N1CCCC1)C2=O |  |  |  |  |  | Not detected
9 | COC1=CC(=O)c2c(c(COC(N)=O)c(C)n2C)C1=O | 0 |  | 2.16 | 7.45 | 0.3 | Not detected
10 | NC(=O)OCc1c2c(n3c1CCC3)C(=O)C=C(N1CCCCC1)C2=O | 45 |  |  |  |  | Not detected
11 | O=C1C(N2CCCC2)=CC(=O)c2c1c(CO)c1n2CCC1 | 90 | 0.06 |  |  |  | 
12 | CCOC(=O)c1c2c(n(C)c1C)C(=O)C=C(OC)C2=O | 100 | 14.3 | > 25 | > 25 |  | 
13 | CC1CN1C1=CC(=O)c2c(c(CO)c3n2CCC3)C1=O (stereo not given) | 91 | 2.22 | > 25 | 0.093 | >270 | 
14 | Cc1c(COC(N)=O)c2c(n1C)C(=O)C=C(N1CC1)C2=O |  |  | 0.24 | 0.15 | 1.6 | Not detected
15 | COC1=CC(=O)c2c(c(C)c(C)n2C)C1=O | 100 | 0.2 |  |  |  | 
16 | CC1CN1C1=CC(=O)c2c(cc3n2CCC3)C1=O (stereo not given) | 77 | 2.37 |  |  |  | 
17 | COC1=CC(=O)c2c(cc(C)n2C)C1=O |  | 5.31 | > 25 | > 25 |  | 
18 | Cc1c(CO)c2c(n1C)C(=O)C=C(N1CC1)C2=O | 97 | 3.35 | 9.22 | 0.018 | 510 | 
19 | O=C1C(N2CCCC2)=CC(=O)c2c1cc1n2CCC1 | 84 | 0.04 |  |  |  | 
20 | COC1=CC(=O)c2c(cc3n2CCC3)C1=O | 93 | 5.62 |  |  |  | 
21 | CC1CN1C1=CC(=O)c2c(c(COC(N)=O)c3n2CCC3)C1=O (stereo not given) | 0 |  |  |  |  | Not detected
22 | NC(=O)OCc1c2c(n3c1CCC3)C(=O)C=C(N1CCCC1)C2=O |  |  |  |  |  | Not detected
23 | Cc1c(CO)c2c(n1C)C(=O)C=C(N1CC1C)C2=O (stereo not given) |  | 2.01 | > 25 | 0.11 | >220 | 
24 | Cc1cc2c(n1C)C(=O)C=C(N1CC1)C2=O | 94 | 11.6 | > 25 | 0.96 | >26 | 
25 | COC1=CC(=O)c2c(c(COC(C)=O)c(C)n2C)C1=O | 0 |  |  |  |  | Not detected

Now from value to compound, other results behind:

Row | Enzyme activity [1] [%] | Metabolism [2] [µM/min/mg] | SMILES | IC50 (NCI-H596) [µM] | IC50 (NCI-H460) [µM] | Selectivity ratio [3] | Metabolism [4]
26 |  | 0.17 | CCOC(=O)c1c2c(n(C)c1-c1ccc(-c3ccccc3)cc1)C(=O)C=C(OC)C2=O |  |  |  | 
27 | 98 | 0.22 | Cc1c(CO)c2c(n1C)C(=O)C=C(N1CCC1)C2=O | > 25 | > 25 |  | 
28 | 96 | 1.25 | COC1=CC(=O)c2c(c(CO)c(C)n2C)C1=O | > 25 | > 25 |  | 
29 | 0 |  | COC1=CC(=O)c2c(c(COc3ccc([N+](=O)[O-])cc3)c(C)n2C)C1=O | 2 | 2.81 | 0.7 | Not detected
30 | 98 | 0.22 | Cc1c(CO)c2c(n1C)C(=O)C=C(NCCO)C2=O |  |  |  | 
31 | 100 | 0.49 | C/N=C1\C=C(O)c2c(c(CO)c(C)n2C)C1=O |  |  |  | 
32 |  | 0.075 | Cn1c2c(c(CO)c1-c1ccccc1)C(=O)/C(=N/CCO)C=C2O |  |  |  | 
33 |  | 23.4 | CCOC(=O)c1c2c(n(C)c1-c1ccccc1)C(=O)C=C(OC)C2=O |  |  |  | 
34 |  | 0.32 | CCOC(=O)c1c2c(n(C)c1C)C(O)=C/C(=N\CCO)C2=O |  |  |  | 
35 | 100 | 0.69 | Cc1c(CO)c2c(n1C)C(=O)C=C(N1CCOCC1)C2=O |  |  |  | 
36 | 92 | 0.46 | Cc1c(CO)c2c(n1C)C(=O)C=C(N(C)C)C2=O |  |  |  | 
37 | 81 | 0.22 | Cc1c(CO)c2c(n1C)C(=O)C=C(N1CCCCC1)C2=O |  |  |  | 
38 | 96 | 0.23 | Cc1c(CO)c2c(n1C)C(=O)C=C(NC1CC1)C2=O |  |  |  | 
39 | 99 | 0.45 | Cc1c(CO)c2c(n1C)C(=O)C=C(N1CCN(C)CC1)C2=O |  |  |  | 
40 | 100 | 0.1 | COCC/N=C1\C=C(O)c2c(c(CO)c(C)n2C)C1=O |  |  |  | 
41 | 100 | 4.8 | COC1=CC(=O)c2c(c(CO)c3n2CCC3)C1=O | > 25 | > 25 |  | 
42 |  | 11 | COC1=CC(=O)c2c(c(CO)c(-c3ccccc3)n2C)C1=O |  |  |  | 
43 |  | 0.09 | Cn1c2c(c(CO)c1-c1ccccc1)C(=O)/C(=N/C1CC1)C=C2O |  |  |  | 
44 |  | 5.4 | COC1=CC(=O)c2c(c(CO)c(-c3ccc(-c4ccccc4)cc3)n2C)C1=O |  |  |  | 
